Measurements: ChEMBL document CHEMBL2086222, “Bioassay-guided isolation of prenylated xanthones and polycyclic acylphloroglucinols from the leaves of Garcinia nujiangensis” (J Nat Prod, 2012)
The source made the active and inactive calls. No cut-off for these calls is given here.

Assays:
[1] = system: HepG2; assay: Cytotoxicity against human HepG2 cells assessed as reduction in cell viability at 5 to 40 uM after 72 hrs by MTT assay; assay type: functional, cell-based
Procedure, shortened: (§1)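 Cells in RPMI 1640, DMEM or DMEM/F12 with 10% FBS, 37 °C, 5% CO2. Plated at 5 × 10^3 cells/well and attached overnight. Exposed 72 h to 5, 10, 20 or 40 μM from DMSO stocks diluted in medium. MTT (5 mg/mL stock in PBS) added for 4 h at 37 °C, formazan dissolved in DMSO, A490 read. Untreated cells taken as 100%.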

[2] = system: MCF7; assay: Cytotoxicity against human MCF7 cells assessed as reduction in cell viability at 5 to 40 uM after 72 hrs by MTT assay; assay type: functional, cell-based; procedure, shortened: as §1
[3] = system: U-87MG ATCC; assay: Cytotoxicity against human U87 cells assessed as reduction in cell viability at 5 to 40 uM after 72 hrs by MTT assay; assay type: functional, cell-based; procedure, shortened: as §1
[4] = system: AGS; assay: Cytotoxicity against human AGS cells assessed as reduction in cell viability at 5 to 40 uM after 72 hrs by MTT assay; assay type: functional, cell-based; procedure, shortened: as §1
[5] = system: NCI-H2126; assay: Cytotoxicity against human NCI-H2126 cells assessed as reduction in cell viability at 5 to 40 uM after 72 hrs by MTT assay; assay type: functional, cell-based; procedure, shortened: as §1
[6] = system: PANC-1; assay: Cytotoxicity against human PANC1 cells assessed as reduction in cell viability at 5 to 40 uM after 72 hrs by MTT assay; assay type: functional, cell-based; procedure, shortened: as §1
[7] = system: BXPC-3; assay: Cytotoxicity against human BxPC3 cells assessed as reduction in cell viability at 5 to 40 uM after 72 hrs by MTT assay; assay type: functional, cell-based; procedure, shortened: as §1
[8] = Cytotoxicity against human MIHA cells assessed as reduction in cell viability at 5 to 40 uM after 72 hrs by MTT assay; assay type: cell-based; procedure, shortened: as §1
[9] = system: MDA-MB-231; assay: Cytotoxicity against human MDA-MB-231 cells assessed as reduction in cell viability at 5 to 40 uM after 72 hrs by MTT assay; assay type: functional, cell-based; procedure, shortened: as §1
[10] = system: SMMC-7721; assay: Cytotoxicity against human SMMC7721 cells assessed as reduction in cell viability at 5 to 40 uM after 72 hrs by MTT assay; assay type: functional, cell-based; procedure, shortened: as §1
[11] = system: A549; assay: Cytotoxicity against human A549 cells assessed as reduction in cell viability at 5 to 40 uM after 72 hrs by MTT assay; assay type: functional, cell-based; procedure, shortened: as §1
[12] = system: A-375; assay: Cytotoxicity against human A375 cells assessed as reduction in cell viability at 5 to 40 uM after 72 hrs by MTT assay; assay type: functional, cell-based; procedure, shortened: as §1
[13] = system: PANC-1; assay: Cytotoxicity against human PANC1 cells assessed as reduction in cell viability after 72 hrs by MTT assay; assay type: functional, cell-based; conditions: PANC-1, 72 h; procedure, shortened: as §1
[14] = system: A549; assay: Cytotoxicity against human A549 cells assessed as reduction in cell viability after 72 hrs by MTT assay; assay type: functional, cell-based; conditions: A549, 72 h
Procedure, shortened: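 Human lung line cultured in RPMI 1640, DMEM or DMEM/F12 with 10% FBS at 37 °C, 5% CO2. 5 × 10^3 cells/well plated and left to attach overnight. Compound taken from DMSO stock, diluted in medium, tested at 5, 10, 20 and 40 μM for 72 h. MTT (5 mg/mL stock) added for 4 h at 37 °C. Formazan dissolved in DMSO, absorbance read at 490 nm. Untreated cells set as 100%.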

[15] = system: NCI-H2126; assay: Cytotoxicity against human NCI-H2126 cells assessed as reduction in cell viability after 72 hrs by MTT assay; assay type: functional, cell-based; conditions: NCI-H2126, 72 h; procedure, shortened: as §1
[16] = system: BXPC-3; assay: Cytotoxicity against human BxPC3 cells assessed as reduction in cell viability after 72 hrs by MTT assay; assay type: functional, cell-based; conditions: BXPC-3, 72 h; procedure, shortened: as §1
[17] = system: SMMC-7721; assay: Cytotoxicity against human SMMC7721 cells assessed as reduction in cell viability after 72 hrs by MTT assay; assay type: functional, cell-based; conditions: SMMC-7721, 72 h; procedure, shortened: as §1
[18] = system: AGS; assay: Cytotoxicity against human AGS cells assessed as reduction in cell viability after 72 hrs by MTT assay; assay type: functional, cell-based; procedure, shortened: as §1
[19] = system: A-375; assay: Cytotoxicity against human A375 cells assessed as reduction in cell viability after 72 hrs by MTT assay; assay type: functional, cell-based; conditions: A-375, 72 h; procedure, shortened: as §1

SMILES | Activity [1] | Activity [2] | Activity [3] | Activity [4] | Activity [5] | Activity [6] | Activity [7] | Activity [8] | Activity [9] | Activity [10] | Activity [11] | Activity [12] | IC50 [13] | IC50 [14] | IC50 [15] | IC50 [16] | IC50 [17] | IC50 [18] | IC50 [19]
COc1c(OC)c(O)c2c(=O)c3c(CC=C(C)C)c(CC=C(C)C)c(O)c(O)c3oc2c1CC=C(C)C [NUJIANGEXANTHONE B] | Active | Active | Active | Active | Active | Active | Active | Non-toxic | Active | Active | Active | Active |  |  |  |  |  |  | 
C=C(C)CC[C@@H]1C[C@]23C[C@H](CC=C(C)C)C(C)(C)[C@](CC=C(C)C)(C(=O)C(C(=O)c4ccc(O)c(O)c4)=C2OC1(C)C)C3=O [CYCLOXANTHOCHYMOL] | Active | Active | Active | Active | Active | Active | Active | Non-toxic | Active | Active | Active | Active |  |  |  |  |  |  | 
C=C(C)[C@@H]1C[C@]23C[C@H](CC=C(C)C)C(C)(C)[C@](CC=C(C)C)(C(=O)C(C(=O)c4ccc(O)c(O)c4)=C2O[C@H]1C=C(C)C)C3=O [GARCINIALIPTONE B] | Active | Active | Active | Active | Active | Active | Active | Non-toxic | Active | Active | Active | Active |  |  |  |  |  |  | 
C=C(C)[C@@H](CC=C(C)C)C[C@@]12C[C@H](CC=C(C)C)C(C)(C)[C@@](CC=C(C)C)(C(=O)C(C(=O)c3ccc(O)c(O)c3)=C1O)C2=O | Active | Active | Active | Active | Active | Active | Active | Non-toxic | Active | Active | Active | Active |  |  |  |  |  |  | 
CC(C)=CC[C@H]1C[C@@]23C[C@@H](CC=C(C)C)C(C)(C)[C@@](CC=C(C)C)(C(=O)C(C(=O)c4ccc(O)c(O)c4)=C2OC1(C)C)C3=O [CAMBOGIN] | Active | Active | Active | Active | Active | Active | Active | Non-toxic | Active | Active | Active | Active |  |  |  |  |  |  | 
O=c1c(O)c(-c2ccc(O)cc2)oc2cc(O)cc(O)c12 [KAEMPFEROL] | Active | Active | Active | Active | Active | Active | Active | Non-toxic | Active | Active | Active | Active |  |  |  |  |  |  | 
C=C(C)CCC(C[C@@]12C[C@H](CC=C(C)C)C(C)(C)[C@@](CC=C(C)C)(C1=O)c1oc3cc(O)c(O)cc3c(=O)c1C2=O)C(=C)C (relative stereo) | Active | Active | Active | Active | Active | Active | Active | Non-toxic | Active | Active | Active | Active |  |  |  |  |  |  | 
CC(=O)O[C@H]1C(=O)[C@@]2(C)[C@H]([C@H](OC(=O)c3ccccc3)[C@]3(O)C[C@H](OC(=O)[C@H](O)[C@@H](NC(=O)c4ccccc4)c4ccccc4)C(C)=C1C3(C)C)[C@]1(OC(C)=O)CO[C@@H]1C[C@@H]2O [PACLITAXEL] |  |  |  |  |  |  |  |  |  |  |  |  | 260 nM | 720 nM | 2500 nM | 90 nM | 150 nM | 1600 nM | 9.2 nM
COc1cc2c(=O)c3c(O)c(CC=C(C)C)c(O)c(CC=C(C)C)c3oc2c(O)c1O [XANTHONE V2A] | Active | Active | Active | Active | Active | Active | Active | Non-toxic | Active | Active | Active | Active |  |  |  |  |  |  | 
C=C(C)CCC(C[C@]12C[C@@H]3[C@H](C=C(C)C)[C@](C(=O)c4ccc(O)c(O)c4)(C1=O)C(=O)[C@](CC=C(C)C)(C2=O)C3(C)C)C(=C)C (stereo partly specified) | Active | Active | Active | Active | Active | Active | Active | Non-toxic | Active | Active | Active | Active |  |  |  |  |  |  | 
CC(C)=CC[C@H]1C[C@@]23C[C@H](CC=C(C)C)C(C)(C)[C@@](CC=C(C)C)(C(=O)C(C(=O)c4ccc(O)c(O)c4)=C2OC1(C)C)C3=O | Active | Active | Active | Active | Active | Active | Active | Non-toxic | Active | Active | Active | Active |  |  |  |  |  |  | 
COc1c(O)c(O)c2c(=O)c3c(CC=C(C)C)c(CC=C(C)C)c(O)c(O)c3oc2c1CC=C(C)C [NUJIANGEXANTHONE A] | Active | Active | Active | Active | Active | Active | Active | Non-toxic | Active | Active | Active | Active |  |  |  |  |  |  | 
CC1(C)C=Cc2c(cc(O)c3c(=O)c4ccc(O)c(O)c4oc23)O1 [ISOJACAREUBIN] |  |  |  |  |  |  |  | Non-toxic |  |  |  |  |  |  |  |  |  |  | 
C=C(C)CC[C@H]1C[C@@]23C[C@@H](CC=C(C)C)C(C)(C)[C@@](CC=C(C)C)(C(=O)C(C(=O)c4ccc(O)c(O)c4)=C2OC1(C)C)C3=O | Active | Active | Active | Active | Active | Active | Active | Non-toxic | Active | Active | Active | Active |  |  |  |  |  |  | 
C=C(C)CCC(C[C@@]12C[C@@H](CC=C(C)C)C(C)(C)[C@@](CC=C(C)C)(C(=O)c3c1oc1cc(O)c(O)cc1c3=O)C2=O)C(=C)C (relative stereo) | Active | Active | Active | Active | Active | Active | Active | Non-toxic | Active | Active | Active | Active |  |  |  |  |  |  | 
C=C(C)CCC(C[C@]12C[C@H](CC=C(C)C)C(C)(C)[C@@]3(C[C@@H](C(C)(C)O)OC3=C(C(=O)c3ccc(O)c(O)c3)C1=O)C2=O)C(=C)C (relative stereo) | Active | Active | Active | Active | Active | Active | Active | Non-toxic | Active | Active | Active | Active |  |  |  |  |  |  | 
